Test results from ChEMBL document CHEMBL4270668, “Design, Synthesis, Molecular Dynamics Simulation, and Functional Evaluation of a Novel Series of 26RFa Peptide Analogues Containing a Mono- or Polyalkyl Guanidino Arginine Derivative” (J Med Chem, 2018).
Starred links: 1 amine or outer side, 2 acyl side, 3 side chain; linkers in the order of their positions; H or OH if unused. Non-standard residues stand in square brackets, D forms with d. Residues, ends and D or L forms follow the SMILES beside them. X11 = CC(C)CNC(=N)NCCCC[C@H](N[*:1])C(=O)[*:2]; X16 = CC(C)CNC(=N)NCCC[C@H](N[*:1])C(=O)[*:2]; X17 = CC(C)CNC(=N)NCC[C@H](N[*:1])C(=O)[*:2]; X2 = CCN(C)C(=N)NCCCC[C@H](N[*:1])C(=O)[*:2]; X21 = CCN(C)C(=N)NCCC[C@H](N[*:1])C(=O)[*:2]; X12 = CCCNC(=N)NCCCC[C@H](N[*:1])C(=O)[*:2]; X3 = CN(C)C(=N)NCCCC[C@H](N[*:1])C(=O)[*:2]; X20 = CCNC(=N)NCCCC[C@H](N[*:1])C(=O)[*:2]; X23 = CN(C)C(=N)NCC[C@H](N[*:1])C(=O)[*:2]; X7 = CCN(C)C(=N)NCC[C@H](N[*:1])C(=O)[*:2]; X9 = N=C(NCC[C@H](N[*:1])C(=O)[*:2])N1CCC1; Arg(ω-nPr) = CCCNC(=N)NCCC[C@H](N)C(=O)O; X15 = CCNC(=N)NCC[C@H](N[*:1])C(=O)[*:2]; Arg(Me2s) = CN=C(NC)NCCC[C@H](N)C(=O)O; hArg = N=C(N)NCCCC[C@H](N)C(=O)O; Agb = N=C(N)NCC[C@H](N)C(=O)O

Assays:
[1] = biological target: T1, Pyroglutamylated RF-amide peptide receptor (Homo sapiens, UniProt Q96P65); assay: Antagonist activity at human QRFPR expressed in CHO cells co-expressing Galpha16 assessed as inhibition of 26RFa-induced Ca2+ mobilization preincubated for 15 mins followed by agonist addition measured after 3 mins by Fluo-4 AM-based scanning fluorometery; type: functional, cell-based
T1 sequence (Q96P65 whole entry): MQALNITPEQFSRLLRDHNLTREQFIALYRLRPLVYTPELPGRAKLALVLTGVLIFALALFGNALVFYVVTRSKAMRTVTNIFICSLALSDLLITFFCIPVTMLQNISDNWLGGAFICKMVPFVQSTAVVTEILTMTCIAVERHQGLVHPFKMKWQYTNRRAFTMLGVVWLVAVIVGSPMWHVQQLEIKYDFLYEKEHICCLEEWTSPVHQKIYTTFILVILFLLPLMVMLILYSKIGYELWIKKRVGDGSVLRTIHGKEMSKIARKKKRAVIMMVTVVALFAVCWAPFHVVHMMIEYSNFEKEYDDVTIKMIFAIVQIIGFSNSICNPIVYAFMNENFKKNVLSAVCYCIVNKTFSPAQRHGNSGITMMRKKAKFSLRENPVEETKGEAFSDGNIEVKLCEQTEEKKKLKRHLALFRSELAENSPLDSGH
Summary of the method: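 CHO-Gα16-hQRFPR cells loaded 1 h with 2 µM Fluo-4 AM, then incubated 15 min with graded compound. A 10^-7 M final 26RFa pulse was given during recording. Background subtracted, baseline normalized to 100%, peak fluorescence taken per concentration. IC50 from sigmoidal variable-slope fits, ≥3 experiments in triplicate. Maximal effect at 10^-4 M expressed as % inhibition of the 26RFa (10^-7 M) response.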

[2] = biological target: T1, Pyroglutamylated RF-amide peptide receptor; assay: Agonist activity at human QRFPR expressed in CHO cells co-expressing Galpha16 assessed as increase Ca2+ mobilization after 3 mins by Fluo-4 AM-based scanning fluorometery; type: functional, cell-based
Summary of the method: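 CHO-Gα16 cells stably expressing human QRFPR, seeded at 40,000 cells/well 24 h ahead. Loaded 1 h with 2 µM Fluo-4 AM plus 0.01% pluronic acid, washed, then 30 min in HBSS with 2.5 mM probenecid and 5 mM HEPES. Compounds added at final 10^-11 to 10^-5 M; fluorescence recorded 3 min on a scanning fluorometer. EC50 from sigmoidal variable-slope fits, ≥3 experiments in triplicate.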

| Structure (SMILES) | IC50 [1] [µM] | EC50 [2] [µM] |
| --- | --- | --- |
| CCN(C)C(=N)NCCCC[C@H](NC(=O)[C@H](Cc1ccccc1)NC(=O)[C@H](CO)NC(=O)[C@H](Cc1ccccc1)NC(=O)CNC(=O)CN)C(=O)N[C@@H](Cc1ccccc1)C(N)=O (H-GGFSF[X2]F-NH2) | > 100 | > 100 |
| N=C(N)NCC[C@H](NC(=O)[C@H](Cc1ccccc1)NC(=O)[C@H](CO)NC(=O)[C@H](Cc1ccccc1)NC(=O)CNC(=O)CN)C(=O)N[C@@H](Cc1ccccc1)C(N)=O (H-GGFSF[Agb]F-NH2) | > 100 | > 100 |
| CCNC(=N)NCCCC[C@H](NC(=O)[C@H](Cc1ccccc1)NC(=O)[C@H](CO)NC(=O)[C@H](Cc1ccccc1)NC(=O)CNC(=O)CN)C(=O)N[C@@H](Cc1ccccc1)C(N)=O (H-GGFSF[X20]F-NH2) | > 100 | > 100 |
| CCN(C)C(=N)NCC[C@H](NC(=O)[C@H](Cc1ccccc1)NC(=O)[C@H](CO)NC(=O)[C@H](Cc1ccccc1)NC(=O)CNC(=O)CN)C(=O)N[C@@H](Cc1ccccc1)C(N)=O (H-GGFSF[X7]F-NH2) | > 100 | > 100 |
| CCCNC(=N)NCCCC[C@H](NC(=O)[C@H](Cc1ccccc1)NC(=O)[C@H](CO)NC(=O)[C@H](Cc1ccccc1)NC(=O)CNC(=O)CN)C(=O)N[C@@H](Cc1ccccc1)C(N)=O (H-GGFSF[X12]F-NH2) | > 100 | > 100 |
| CCNC(=N)NCC[C@H](NC(=O)[C@H](Cc1ccccc1)NC(=O)[C@H](CO)NC(=O)[C@H](Cc1ccccc1)NC(=O)CNC(=O)CN)C(=O)N[C@@H](Cc1ccccc1)C(N)=O (H-GGFSF[X15]F-NH2) | > 100 | > 100 |
| N=C(NCC[C@H](NC(=O)[C@H](Cc1ccccc1)NC(=O)[C@H](CO)NC(=O)[C@H](Cc1ccccc1)NC(=O)CNC(=O)CN)C(=O)N[C@@H](Cc1ccccc1)C(N)=O)N1CCC1 (H-GGFSF[X9]F-NH2) | > 100 | > 100 |
| CN(C)C(=N)NCC[C@H](NC(=O)[C@H](Cc1ccccc1)NC(=O)[C@H](CO)NC(=O)[C@H](Cc1ccccc1)NC(=O)CNC(=O)CN)C(=O)N[C@@H](Cc1ccccc1)C(N)=O (H-GGFSF[X23]F-NH2) | > 100 | > 100 |
| C/N=C(/NC)NCCC[C@H](NC(=O)[C@H](Cc1ccccc1)NC(=O)[C@H](CO)NC(=O)[C@H](Cc1ccccc1)NC(=O)CNC(=O)CN)C(=O)N[C@@H](Cc1ccccc1)C(N)=O (H-GGFSF[Arg(Me2s)]F-NH2) | > 100 | > 100 |
| CC(C)CNC(=N)NCC[C@H](NC(=O)[C@H](Cc1ccccc1)NC(=O)[C@H](CO)NC(=O)[C@H](Cc1ccccc1)NC(=O)CNC(=O)CN)C(=O)N[C@@H](Cc1ccccc1)C(N)=O (H-GGFSF[X17]F-NH2) | > 100 | > 100 |
| CCN(C)C(=N)NCCC[C@H](NC(=O)[C@H](Cc1ccccc1)NC(=O)[C@H](CO)NC(=O)[C@H](Cc1ccccc1)NC(=O)CNC(=O)CN)C(=O)N[C@@H](Cc1ccccc1)C(N)=O (H-GGFSF[X21]F-NH2) | > 100 | > 100 |

Further lines, results first:

| IC50 [1] [µM] | EC50 [2] [µM] | Structure (SMILES) |
| --- | --- | --- |
| > 100 | > 100 | CN(C)C(=N)NCCCC[C@H](NC(=O)[C@H](Cc1ccccc1)NC(=O)[C@H](CO)NC(=O)[C@H](Cc1ccccc1)NC(=O)CNC(=O)CN)C(=O)N[C@@H](Cc1ccccc1)C(N)=O (H-GGFSF[X3]F-NH2) |
| – | 1.4 | CCCNC(=N)NCCC[C@H](NC(=O)[C@H](Cc1ccccc1)NC(=O)[C@H](CO)NC(=O)[C@H](Cc1ccccc1)NC(=O)CNC(=O)CN)C(=O)N[C@@H](Cc1ccccc1)C(N)=O (H-GGFSF[Arg(ω-nPr)]F-NH2) |
| – | 2.75 | CC(C)CNC(=N)NCCCC[C@H](NC(=O)[C@H](Cc1ccccc1)NC(=O)[C@H](CO)NC(=O)[C@H](Cc1ccccc1)NC(=O)CNC(=O)CN)C(=O)N[C@@H](Cc1ccccc1)C(N)=O (H-GGFSF[X11]F-NH2) |
| – | 1.91 | N=C(N)NCCCC[C@H](NC(=O)[C@H](Cc1ccccc1)NC(=O)[C@H](CO)NC(=O)[C@H](Cc1ccccc1)NC(=O)CNC(=O)CN)C(=O)N[C@@H](Cc1ccccc1)C(N)=O (H-GGFSF[hArg]F-NH2) |
| – | 1.5 | CC(C)CNC(=N)NCCC[C@H](NC(=O)[C@H](Cc1ccccc1)NC(=O)[C@H](CO)NC(=O)[C@H](Cc1ccccc1)NC(=O)CNC(=O)CN)C(=O)N[C@@H](Cc1ccccc1)C(N)=O (H-GGFSF[X16]F-NH2) |
